High-throughput results deposited in PubChem BioAssay by several laboratories.
Shown are actives, neighbours in structure and some others; about 2% of the full set was active somewhere.
PPC-1+TRAIL kill = compounds killing PPC-1 cancer cells with TRAIL present, primary screen, TRAIL potentiator project, ATPLite luminescence, uHTS; PPC-1 cells + TRAIL, ATPLite viability luminescence; cell killing (% activity), % at 4 µM or 5 µM; actives 0.41% (n = 220,000);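 active = cell killing above 50% in the first pass at 4 µM, then a duplicate retest at 5 µM averaging 50% or more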;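 note: plate controls were cells with TRAIL plus DMSO for no effect and medium-only wells lacking cells for full effect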
TRAIL sens C8 = viability loss with TRAIL in NB7+C8 cells, primary screen, TRAIL sensitizer project, cell-based, ATPlite luminescence. inhibition (viability loss, TRAIL sensitization), % at 10 µM. actives 1% (n = 360,000). AID 624354, 2012;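 active = compounds causing at least 50% loss of cell viability in the single-dose screen, relative to plate controls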
FLuc inh counter = firefly luciferase enzyme inhibitors, primary screen, artefact control for luciferase-based inhibitor screens, biochemical, luminescence, ATPLite; 10 min; inhibition, % at 10 µM; actives 1.5% (n = 200,000); AID 1006, 2008;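 active = inhibition above about 50% when tested at 10 µM, limit read from the data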
Target sequence (P08659 whole entry, looked up): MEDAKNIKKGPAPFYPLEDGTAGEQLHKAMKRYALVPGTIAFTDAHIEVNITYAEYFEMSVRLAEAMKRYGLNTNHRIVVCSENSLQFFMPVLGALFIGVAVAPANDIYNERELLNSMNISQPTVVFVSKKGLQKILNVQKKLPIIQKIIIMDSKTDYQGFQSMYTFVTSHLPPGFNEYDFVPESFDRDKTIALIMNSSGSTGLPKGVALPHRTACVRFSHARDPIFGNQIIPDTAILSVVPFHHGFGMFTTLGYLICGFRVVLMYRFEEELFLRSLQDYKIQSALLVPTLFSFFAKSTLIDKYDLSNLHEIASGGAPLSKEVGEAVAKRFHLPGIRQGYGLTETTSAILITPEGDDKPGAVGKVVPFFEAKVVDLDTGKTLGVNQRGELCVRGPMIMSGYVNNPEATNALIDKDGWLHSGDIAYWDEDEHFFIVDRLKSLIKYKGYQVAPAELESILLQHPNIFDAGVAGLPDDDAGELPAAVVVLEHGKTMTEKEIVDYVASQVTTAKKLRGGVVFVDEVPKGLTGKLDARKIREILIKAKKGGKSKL
HSP90 refold inh = HSP90 inhibitors, primary screen, cell lysate, luminescence; AID 1789, 2009; Heat shock protein HSP 90 (rabbit reticulocyte lysate; luciferase refolding); actives 0.91% (n = 290,000); inhibition, % at 5.6 µM; Rabbit reticulocyte lysate, luciferase refolding luminescence, 3 h;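 active = inhibition above the screen-wide mean plus 3 SD, computed separately per campaign, cut at about 16% in these data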;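 note: 0% = DMSO wells and 100% = 60 µM geldanamycin wells; inhibitors lower the luminescence because luciferase stays unfolded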
FLuc stim CS = FLuc activators, initial screening, artefact control for FLuc-dependent activation tests, biochemical, ATPlite luminescence. Luciferin 4-monooxygenase (Photinus pyralis), P08659. ATPlite luciferase biochemical, 10 min; 0 = ATP-free wells, 1 = DMSO control. activation factor at 10 µM. 200,000 tested, under 10 active. AID 1027, 2008;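 active = luciferase activation factor, scaled between plate controls, of at least 2 with compound at 10 µM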
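Assay system – cell-free luciferase reagent · Medium – PBS-based ATP solution · Dosing – test compounds dosed from 2 mM stocks in 100% DMSO · Timing – 10 min, room temperature · Technique – light output (luminescence) · Measure – luminescence gain marking luciferase activators · Controls – No-ATP low control, compound-free enzyme-plus-ATP high control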
* hit, by the source's call.

Results for CC(C)NC(=O)c1onc(CSc2ccc(C(C)C)cc2)c1C(=O)O ?
PPC-1+TRAIL kill: 96*; TRAIL sens C8: -10; FLuc inh counter: -4; HSP90 refold inh: -8; FLuc stim CS: 1

What do the screens show for `O=C(Nc1cccc([N+](=O)[O-])c1)c1cc2ccccc2cc1O`?
PPC-1+TRAIL kill: 28; TRAIL sens C8: 60*; HSP90 refold inh: -3

Results for COc1cccc(-c2nnc(-c3ccc(C)o3)o2)c1 ?
PPC-1+TRAIL kill: 44; TRAIL sens C8: 58*; FLuc inh counter: 86*; HSP90 refold inh: 8; FLuc stim CS: 0.1

How did c1ccc(N2CCN(c3cccc(-c4cc5ccccc5s4)n3)CC2)nc1 do in these assays?
TRAIL sens C8: -6

What do the screens show for `Cc1ccc(NC(=O)c2ccc(CSc3nnc(C)s3)cc2)cc1`?
PPC-1+TRAIL kill: 42; TRAIL sens C8: 34; FLuc inh counter: 56*; HSP90 refold inh: 2; FLuc stim CS: 0.4

Results for CC1=NN(c2ccccc2)C(=O)/C1=C\c1cc(C)n(-c2ccccc2)c1C ?
PPC-1+TRAIL kill: 12; TRAIL sens C8: 25; FLuc inh counter: 63*; HSP90 refold inh: 3; FLuc stim CS: 0.4

How did COc1cc(N(C(C)=O)c2ccc(O)c(C(=O)O)c2)c2ncccc2c1 do in these assays?
TRAIL sens C8: 1

What do the screens show for `COc1cc([N+](=O)[O-])ccc1NC(=S)NNC(=O)CCC(=O)Nc1ccccc1Cl`?
TRAIL sens C8: -14; HSP90 refold inh: -3

How did Cc1ccc(C(CCNC(C)c2cccs2)c2ccco2)cc1 (stereo not drawn) do in these assays?
PPC-1+TRAIL kill: -3; TRAIL sens C8: 31; HSP90 refold inh: 4

Results for O=C(COC(=O)/C=C/c1ccc([N+](=O)[O-])cc1)NC(c1ccccc1)c1ccccc1 ?
PPC-1+TRAIL kill: 5; TRAIL sens C8: -9; FLuc inh counter: -4; HSP90 refold inh: 1; FLuc stim CS: 1

Results for CCOC(=O)CSc1nc2ccc(C)cc2cc1C#N ?
PPC-1+TRAIL kill: 22; TRAIL sens C8: 2; FLuc inh counter: -2; HSP90 refold inh: 1; FLuc stim CS: 1

Results for CCN1CCN(Cc2ccc(NC(=O)c3ccc(C)c(NC(=O)C(=O)c4c[nH]c5ccccc45)c3)cc2C(F)(F)F)CC1 ?
PPC-1+TRAIL kill: -2; TRAIL sens C8: 89*; HSP90 refold inh: 3

Results for Cc1cc(C)nc(NC(=O)c2ccc3c(c2)OCO3)c1 ?
PPC-1+TRAIL kill: 18; FLuc inh counter: 56*; HSP90 refold inh: 1; FLuc stim CS: 0.4

How did COc1cc(C=NNc2ccccc2)ccc1OC(=O)c1ccccc1 do in these assays?
TRAIL sens C8: 7

Results for COc1ccc2c(c1)CC/C(=C\C=C\c1ccccc1OC)C2=O ?
PPC-1+TRAIL kill: 12; TRAIL sens C8: -3; FLuc inh counter: 52*; HSP90 refold inh: 0; FLuc stim CS: 0.5

Results for COc1ccccc1CNS(=O)(=O)CCNCCc1ccccc1 ?
TRAIL sens C8: -26

How did Clc1ccc(-n2nnc(-c3nccs3)n2)cc1Cl do in these assays?
PPC-1+TRAIL kill: 23; TRAIL sens C8: 35; FLuc inh counter: 59*; HSP90 refold inh: 6; FLuc stim CS: 0.4

Results for CN(C)CC#Cc1cccc(-c2nc(C(=O)O)cc3c2[C@@H](CCO)N(S(=O)C(C)(C)C)C3)c1 (stereo partly drawn) ?
TRAIL sens C8: -1

Results for CCc1nc2ccc(C(=O)N(CC)CCN(C)C)cn2c1N(C)C(=O)c1cccc(OC)c1 ?
TRAIL sens C8: -9

Results for Cc1cc(/C=C2\Cc3ccccc3C2=O)c(C)n1-c1ccccc1 ?
PPC-1+TRAIL kill: 23; TRAIL sens C8: 71*; FLuc inh counter: 91*; HSP90 refold inh: 6; FLuc stim CS: 0.1

How did CC(NC1=CC(=O)c2cccnc2C1=O)C(O)c1ccccc1 (stereo not drawn) do in these assays?
TRAIL sens C8: 83*

What do the screens show for `CC(C)(C)n1cnc2cc(NC(=O)c3cccs3)ccc21`?
PPC-1+TRAIL kill: 6; TRAIL sens C8: 50; FLuc inh counter: 71*; HSP90 refold inh: 4; FLuc stim CS: 0.3

What do the screens show for `Cc1cc(/C=N/NC(=O)c2ccncc2)c(C)n1-c1ccccc1`?
PPC-1+TRAIL kill: 20; TRAIL sens C8: 14; FLuc inh counter: 70*; HSP90 refold inh: 6; FLuc stim CS: 0.3

What do the screens show for `C=CCn1c(C)cc(C(=O)COC(=O)c2ccc(N)c([N+](=O)[O-])c2)c1C`?
PPC-1+TRAIL kill: 13; TRAIL sens C8: 9; FLuc inh counter: 13; HSP90 refold inh: -3; FLuc stim CS: 0.9

How did COc1cccc(/C=C2/SC(=O)N(C)C2=O)c1OCc1ccc(C(=O)O)cc1 do in these assays?
PPC-1+TRAIL kill: 19; TRAIL sens C8: -1; FLuc inh counter: -1; HSP90 refold inh: -2; FLuc stim CS: 1

Results for CN(C)CCCN(C(=O)c1ccc(C(=O)c2ccccc2)cc1)c1nc2ccc(F)cc2s1 ?
TRAIL sens C8: 49*; HSP90 refold inh: 2

What do the screens show for `N#CC1=C(N)OC2=C(C(=O)CC(c3ccccc3)C2)C1c1ccoc1` (stereo not drawn)?
PPC-1+TRAIL kill: 85*; TRAIL sens C8: 2; FLuc inh counter: -2; HSP90 refold inh: -2; FLuc stim CS: 1

Results for Cc1nc2ccccn2c1C(=O)Nc1ccc2c(c1)OCCO2 ?
PPC-1+TRAIL kill: 27; TRAIL sens C8: 25; FLuc inh counter: 54*; HSP90 refold inh: 16; FLuc stim CS: 0.5

Results for Cc1cc(/C=c2\sc3nc4ccccc4n3c2=O)c(C)n1-c1ccc(C(=O)O)cc1 ?
PPC-1+TRAIL kill: 5; TRAIL sens C8: 7; FLuc inh counter: -1; HSP90 refold inh: -1; FLuc stim CS: 1

How did Cc1cc(/C=N/NC(=O)c2cccc(N(C)C)c2)c(C)n1-c1cc(C(=O)O)cc(C(=O)O)c1 do in these assays?
PPC-1+TRAIL kill: 2; TRAIL sens C8: -3; FLuc inh counter: 3; HSP90 refold inh: 5; FLuc stim CS: 1

Results for CC(C)(C)c1cc(C(=O)N/N=C/c2ccc(-c3ccccc3[N+](=O)[O-])o2)n[nH]1 ?
TRAIL sens C8: 15; HSP90 refold inh: 13

How did O=C(CCl)N1N=C(c2cccs2)CC1c1ccco1 (stereo not drawn) do in these assays?
PPC-1+TRAIL kill: 8; TRAIL sens C8: 91*; FLuc inh counter: -5; HSP90 refold inh: 2; FLuc stim CS: 1

Results for Cc1c(Cl)cccc1NC(=O)CCNC(=O)N1CC(=O)Nc2ccccc21 ?
TRAIL sens C8: -3; HSP90 refold inh: 2

What do the screens show for `O=C1c2ccccc2C(=O)N1CCCCN(C(=O)c1ccco1)c1ccc(Cl)cc1`?
PPC-1+TRAIL kill: 26; TRAIL sens C8: -4; FLuc inh counter: -10; HSP90 refold inh: 6; FLuc stim CS: 1.1

Results for c1cn2cc(-c3ccc4c(c3)OCO4)nc2s1 ?
PPC-1+TRAIL kill: 46; TRAIL sens C8: 44; FLuc inh counter: 78*; HSP90 refold inh: 7; FLuc stim CS: 0.2

How did CS(=O)(=O)N(CC(=O)Nc1ccc(S(=O)(=O)N2CCOCC2)cc1)c1cccc(F)c1 do in these assays?
PPC-1+TRAIL kill: 9; TRAIL sens C8: 3; FLuc inh counter: -8; HSP90 refold inh: -2; FLuc stim CS: 1.1

Results for CCN(CC)C(=O)CN(c1ccc2c(c1)OCO2)S(C)(=O)=O ?
PPC-1+TRAIL kill: 0; TRAIL sens C8: -1; FLuc inh counter: -7; HSP90 refold inh: 5; FLuc stim CS: 1.1
